Source: ChEMBL document CHEMBL3526153, “Metabolism of gambogic acid in rats: a rare intestinal metabolic pathway responsible for its final disposition” (Drug Metab Dispos, 2011)

Experiments:
[1] = Drug level in Sprague-Dawley rat gut treated with gambogic acid at 4 mg/kg, iv; format: ADME, organism-based; parameters: dose 4 mg/kg, route intravenous; conditions: in vivo
[2] = Retention time of the compound in Sprague-Dawley rat feces treated with gambogic acid at 4 mg/kg, iv measured over 24 hrs by LC-DAD-MS/MS analysis; format: ADME, organism-based; parameters: dose 4 mg/kg, route intravenous; conditions: in vivo
Outline: (§1)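 SD rats (250 ± 20 g), n=4, given GA 4 mg/kg i.v. via tail vein in 2 mL; feces pooled 0–24 h and stored at −20 °C. Feces (0.6 g) homogenized in 50% acetonitrile, sonicated, centrifuged, filtered, then ethyl acetate extraction. Analysed by C18 LC-DAD-MS/MS (gradient 38–80% acetonitrile, 10 mM ammonium acetate, 40 °C), negative ESI.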

[3] = Drug level in intestine (unknown origin) treated with gambogic acid; format: ADME, tissue-based
Outline: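 Intestinal contents from undosed rats homogenized in 5 mL water. 100 μL of 1.0 mg/mL GA solution added, incubated about 24 h at 37 °C, duplicate. 1.0 mL extracted with ethyl acetate. LC-MS/MS with negative ESI, SIM at m/z 709.3 plus full and product-ion scans, acetonitrile gradient 50–90%.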

[4] = Retention time of the compound in Sprague-Dawley rat bile treated with gambogic acid at 4 mg/kg, iv measured over 24 hrs by LC-DAD-MS/MS analysis; format: ADME, organism-based; parameters: dose 4 mg/kg, route intravenous; conditions: in vivo
Outline: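 SD rats, n=4, bile-duct cannulated under chloral hydrate and allowed 1 h recovery. GA 4 mg/kg i.v.; bile collected on ice, pooled 0–24 h. C18 LC-DAD-MS/MS at 0.25 mL/min with acetonitrile gradient (38% to 80%) in 10 mM ammonium acetate, 40 °C, negative ESI.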

Plasma = test: Drug level in Sprague-Dawley rat plasma treated with gambogic acid at 4 mg/kg, iv measured over 4 hrs by LC-DAD-MS/MS analysis; format: ADME, organism-based; parameters: dose 4 mg/kg, route intravenous; conditions: in vivo
Outline: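 Six SD rats given GA 4 mg/kg i.v. via tail vein. Tail blood taken into heparin at 0.033–4 h; plasma separated at 3000 × g, 4 °C, and pooled 0–4 h. 1 mL extracted with 4 mL ethyl acetate, dried, reconstituted. Isocratic 68% acetonitrile, LC-MS/MS in negative ESI.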

[5] = Drug level in rat liver microsomes assessed as CYP450-mediated compound formation treated with gambogic acid at 50 uM preincubated for 10 mins followed by NADPH addition measured after 1 hr by LC-DAD-MS/MS analysis; format: ADME
Outline: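 GA 50 µM with rat liver microsomes 1.0 mg/mL in 0.1 M PBS pH 7.4, pre-incubated 10 min at 37 °C. Started with NADPH (6.0 mM final) and run 1 h at 37 °C. Controls lacked NADPH or microsomes; duplicate. Stopped with ice-cold acetonitrile, centrifuged, supernatant dried and reconstituted. Isocratic LC (65% acetonitrile), negative-ion ESI MS/MS.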

[6] = Drug level in Sprague-Dawley rat feces treated with gambogic acid at 4 mg/kg, iv measured over 24 hrs by LC-DAD-MS/MS analysis; format: ADME, organism-based; parameters: dose 4 mg/kg, route intravenous; conditions: in vivo; outline: as §1
[7] = Drug level in PBS buffer treated with gambogic acid at 50 uM preincubated for 10 mins followed by NADPH addition measured after 1 hr by LC-DAD-MS/MS analysis in absence of liver microsomes; format: physicochemical
Outline: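 Control incubation with no microsomes: GA 50 μM (added in 5.0 μL acetonitrile) in 0.1 M PBS pH 7.4, 1.0 mL, preincubated 10 min at 37 °C with shaking. NADPH added to 6.0 mM final, then 1 h at 37 °C, duplicate. Stopped with ice-cold acetonitrile, centrifuged, supernatant dried under N2, reconstituted in mobile phase. LC-MS/MS with negative ESI, isocratic 65% acetonitrile.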

Drug metabolism [1] | Retention_time [2] | Drug metabolism [3] | Retention_time [4] | Drug metabolism (Plasma) | Drug metabolism [5] | Drug metabolism [6] | Drug metabolism [7] | Compound
metabolite_detected | 19.4 min | metabolite_detected |  |  |  |  |  | CC(C)=CCC[C@]1(C)C=Cc2c(O)c3c(c(CC=C(C)C)c2O1)O[C@]12C(C3=O)[C@@H](S(=O)(=O)O)[C@@H]3C[C@H]1C(C)(C)O[C@@]2(C/C=C(/C)C(=O)O)C3=O (some centres not stated)
metabolite_detected | 16.9 min | metabolite_detected |  |  |  |  |  | CC(C)=CCC[C@]1(C)C=Cc2c(O)c3c(c(CC=C(C)C)c2O1)O[C@]12C(C3=O)[C@H](S(=O)(=O)O)[C@@H]3C[C@H]1C(C)(C)O[C@@]2(C/C=C(/C)C(=O)O)C3=O (some centres not stated)
 |  |  | 39.5 min | metabolite_detected | metabolite_detected | metabolite_detected | metabolite_detected | CC(C)=CCC[C@]1(C)C=Cc2c(O)c3c(c(CC=C(C)C)c2O1)O[C@]12C(C3=O)C(O)[C@@H]3C[C@H]1C(C)(C)O[C@@]2(C/C=C(/C)C(=O)O)C3=O (some centres not stated)
 |  |  | 38.7 min |  |  |  |  | CC(C)=CCC[C@]1(C)C=Cc2c(O)c3c(c(CC=C(C)C)c2O1)O[C@]12C(C3=O)C(O[C@@H]3O[C@H](CO)[C@@H](O)[C@H](O)[C@H]3O)[C@@H]3C[C@H]1C(C)(C)O[C@@]2(C/C=C(/C)C(=O)O)C3=O (some centres not stated)
